According to ChEMBL document CHEMBL1250553, “Synthesis, cytotoxicity and liposome preparation of 28-acetylenic betulin derivatives” (Bioorg Med Chem, 2010):
The source made the active and inactive calls. The calls are words filed in the database; no cut-off is given here.

What was measured:
Format in all cases: functional, cell-based
HCT-8 [1] = test: Cytotoxicity against human HCT8 cells after 96 hrs by sulforhodamine B assay; details: HCT-8, 96 h
In short: (§1)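 Human tumour cell lines in 96-well plates, exposed to test compounds for 96 h, then read by colorimetric sulforhodamine B staining. Viable cells are expressed as % of untreated controls. IC50 is taken from dose–response curves, top concentration 30 µM, as the mean of at least three independent experiments (variation generally 10%). Compounds are given as DMSO solutions or as an aqueous liposomal formulation.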

HCT-116 [2] = test: Cytotoxicity against human HCT116 cells after 96 hrs by sulforhodamine B assay; details: HCT-116, 96 h; in short: as §1
[3] = Cytotoxicity against human liposarcoma cells after 96 hrs by sulforhodamine B assay; in short: as §1
A549 [4] = test: Cytotoxicity against human A549 cells after 96 hrs by sulforhodamine B assay; details: A549, 96 h; in short: as §1
FaDu [5] = test: Cytotoxicity against human FADU cells after 96 hrs by sulforhodamine B assay; in short: as §1
[6] = Cytotoxicity against human 518A2 cells after 96 hrs by sulforhodamine B assay; details: 518A2, 96 h; in short: as §1
SW-1736 [7] = test: Cytotoxicity against human SW1736 cells after 96 hrs by sulforhodamine B assay; details: SW-1736, 96 h; in short: as §1
8505C [8] = test: Cytotoxicity against human 8505C cells after 96 hrs by sulforhodamine B assay; in short: as §1
HT-29 [9] = test: Cytotoxicity against human HT-29 cells after 96 hrs by sulforhodamine B assay; details: HT-29, 96 h; in short: as §1
SW480 [10] = test: Cytotoxicity against human SW480 cells after 96 hrs by sulforhodamine B assay; details: SW480, 96 h; in short: as §1
[11] = Cytotoxicity against human A253 cells after 96 hrs by sulforhodamine B assay; details: A253, 96 h; in short: as §1
A2780 [12] = test: Cytotoxicity against human A2780 cells after 96 hrs by sulforhodamine B assay; details: A2780, 96 h; in short: as §1
A-431 [13] = test: Cytotoxicity against human A431 cells after 96 hrs by sulforhodamine B assay; details: A-431, 96 h; in short: as §1
MCF7 [14] = test: Cytotoxicity against human MCF7 cells after 96 hrs by sulforhodamine B assay; details: MCF7, 96 h; in short: as §1
DLD-1 [15] = test: Cytotoxicity against human DLD1 cells after 96 hrs by sulforhodamine B assay; details: DLD-1, 96 h; in short: as §1
A-431 [16] = test: Cytotoxicity against human A431 cells at 30 uM after 96 hrs by sulforhodamine B assay
In short: (§2)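 Growth inhibition at the highest tested concentration, 30 µM, after 96 h exposure in 96-well plates. Read by SRB staining as % viable cells relative to untreated controls, from at least three independent experiments.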

HCT-8 [17] = test: Cytotoxicity against human HCT8 cells at 30 uM after 96 hrs by sulforhodamine B assay; in short: as §2
8505C [18] = test: Cytotoxicity against human 8505C cells at 30 uM after 96 hrs by sulforhodamine B assay; in short: as §2
HT-29 [19] = test: Cytotoxicity against human HT-29 cells at 30 uM after 96 hrs by sulforhodamine B assay; in short: as §2
FaDu [20] = test: Cytotoxicity against human FADU cells at 30 uM after 96 hrs by sulforhodamine B assay; in short: as §2
SW480 [21] = test: Cytotoxicity against human SW480 cells at 30 uM after 96 hrs by sulforhodamine B assay; in short: as §2
SW-1736 [22] = test: Cytotoxicity against human SW1736 cells at 30 uM after 96 hrs by sulforhodamine B assay; in short: as §2
A549 [23] = test: Cytotoxicity against human A549 cells at 30 uM after 96 hrs by sulforhodamine B assay; in short: as §2
A253 = test: Cytotoxicity against human A253 cells at 30 uM after 96 hrs by sulforhodamine B assay; in short: as §2
A2780 [24] = test: Cytotoxicity against human A2780 cells at 30 uM after 96 hrs by sulforhodamine B assay; in short: as §2
518A2 = test: Cytotoxicity against human 518A2 cells at 30 uM after 96 hrs by sulforhodamine B assay; in short: as §2
HCT-116 [25] = test: Cytotoxicity against human HCT116 cells at 30 uM after 96 hrs by sulforhodamine B assay; in short: as §2
DLD-1 [26] = test: Cytotoxicity against human DLD1 cells at 30 uM after 96 hrs by sulforhodamine B assay; in short: as §2
Homo sapiens = species on record: Homo sapiens; test: Cytotoxicity against human liposarcoma cells at 30 uM after 96 hrs by sulforhodamine B assay; in short: as §2
MCF7 [27] = test: Cytotoxicity against human MCF7 cells at 30 uM after 96 hrs by sulforhodamine B assay; in short: as §2

| Structure (SMILES) | IC50 (HCT-8 [1]) [µM] | IC50 (HCT-116 [2]) [µM] | IC50 [3] [µM] | IC50 (A549 [4]) [µM] | IC50 (FaDu [5]) [µM] | IC50 [6] [µM] | IC50 (SW-1736 [7]) [µM] | IC50 (8505C [8]) [µM] | IC50 (HT-29 [9]) [µM] | IC50 (SW480 [10]) [µM] | IC50 [11] [µM] | IC50 (A2780 [12]) [µM] | IC50 (A-431 [13]) [µM] | IC50 (MCF7 [14]) [µM] | IC50 (DLD-1 [15]) [µM] | inhibition (HT-29 [19]) | inhibition (518A2) | inhibition (DLD-1 [26]) | further results |
| --- | --- | --- | --- | --- | --- | --- | --- | --- | --- | --- | --- | --- | --- | --- | --- | --- | --- | --- | --- |
| C=C(C)[C@@H]1CC[C@]2([C@@H]3OC(=O)C=C3N3CCCC3)CC[C@]3(C)[C@H](CC[C@@H]4[C@@]5(C)CC[C@H](OC(C)=O)C(C)(C)[C@@H]5CC[C@]43C)[C@@H]12 | 0.5 | 2.1 | 6 | 7.8 | 6.3 | 4.7 | 4.1 | 5.3 | 3.9 | 5.7 | 4.6 | 2.2 | 2.1 | 3.7 | 5.4 |  |  |  |  |
| C=C(C)[C@@H]1CC[C@]2([C@H](O)C#Cc3ccccc3)CC[C@]3(C)[C@H](CC[C@@H]4[C@@]5(C)CC[C@H](OC(C)=O)C(C)(C)[C@@H]5CC[C@]43C)[C@@H]12 |  |  |  |  |  |  |  |  |  |  |  |  |  |  |  | inactive | inactive | inactive | inhibition (A-431 [16]): inactive; inhibition (HCT-8 [17]): inactive; inhibition (8505C [18]): inactive; inhibition (FaDu [20]): inactive; inhibition (SW480 [21]): inactive; inhibition (SW-1736 [22]): inactive; inhibition (A549 [23]): inactive; inhibition (A253): inactive; inhibition (A2780 [24]): inactive; inhibition (HCT-116 [25]): inactive; inhibition (Homo sapiens): inactive; inhibition (MCF7 [27]): inactive |
| C=C(C)[C@@H]1CC[C@]2([C@@H]3OC(=O)C=C3NC3CC3)CC[C@]3(C)[C@H](CC[C@@H]4[C@@]5(C)CC[C@H](OC(C)=O)C(C)(C)[C@@H]5CC[C@]43C)[C@@H]12 | 1.9 | 3.2 | 5.8 | 6.6 | 6 | 6.2 | 3.9 | 6 | 5.1 | 8 | 4.2 | 2.5 | 2.9 | 4 | 4.7 |  |  |  |  |
| C=C(C)[C@@H]1CC[C@]2([C@H](O)c3nn[nH]c3C(=O)OC)CC[C@]3(C)[C@H](CC[C@@H]4[C@@]5(C)CC[C@H](OC(C)=O)C(C)(C)[C@@H]5CC[C@]43C)[C@@H]12 | 13.9 | 15.6 | 18.2 | 17.3 | 15.1 | 14.8 | 11.8 | 15.4 | 18.2 | 14.7 | 10.3 | 13.4 | 16.6 | 14.8 | 15.5 |  |  |  |  |
| C=C(C)[C@@H]1CC[C@]2([C@H](O)/C=C\CO)CC[C@]3(C)[C@H](CC[C@@H]4[C@@]5(C)CC[C@H](OC(C)=O)C(C)(C)[C@@H]5CC[C@]43C)[C@@H]12 | 10.1 | 10.5 | 18.5 | 12.8 | 10.7 | 20.4 | 9 | 17.8 | 15.9 | 17.9 | 14.8 | 12.6 | 12.4 | 19.4 | 12.3 |  |  |  |  |
| C=C(C)[C@@H]1CC[C@]2([C@H](O)c3cnn(C)c3C(=O)OC)CC[C@]3(C)[C@H](CC[C@@H]4[C@@]5(C)CC[C@H](OC(C)=O)C(C)(C)[C@@H]5CC[C@]43C)[C@@H]12 | 13.4 | 20.4 | 14.1 | 24.5 | 17.6 |  | 22.8 | 10.8 |  | 7 | 16 | 12.7 | 12.4 | 12.3 |  | inactive | inactive | inactive |  |
